Assay: Toxicity liver stage against HepG2, at 10uM
Type: cell-based
Parameters: test concentration 10 uM, cell line HepG2-A16-CD81EGFP
Details: human, HepG2-A16-CD81EGFP cells; read-out: INHIBITION
Method in brief: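 Uninfected HepG2-A16-CD81EGFP cells, 3 × 10^3 per well, 1536-well, plated on prespotted compound at 10 μM final, parasite-free screening media added to match infected plates; puromycin 10 μM positive, DMSO 0.5% negative; run in parallel with 48 h PbLuc assay at 37 °C, 5% CO2; viability by CellTiter-Glo luminescence, normalized to controls.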

Row | Structure (SMILES) | cytotoxicity at 10 µM [%]
1 | CCOC1CC2(CCN(CCO)CC2)c2ccc(C)cc21 (stereo unspecified) | 9.01
2 | O=C(C1CN(Cc2ccoc2)CC12CCOCC2)N1CCCC1 (stereo unspecified) | 11.2
3 | Cc1cnc(N2CCC3(CC2)CC3C(=O)NCC2CC2)nc1 (stereo unspecified) | 6.34
4 | O=S(=O)(C1CC1)N1CCOCC2(CN(c3ncccn3)CCO2)C1 (stereo unspecified) | 6.37
5 | CC(=O)N1CC(=O)N(c2ccccc2)CC12CCN(Cc1ccsc1)C2 (stereo unspecified) | 13.4
6 | O=C(O)c1ccc2c(c1)C1(CCCCC1)CN2C(=O)c1cccc(F)c1 | 2.49
7 | CCCS(=O)(=O)N1CCC2(CCN(Cc3cccc(F)c3)C2=O)C1 (stereo unspecified) | 8.07
8 | O=C(O)c1nnn(-c2cc(F)cc(F)c2)c1-c1ccncc1 | 7.16
9 | CNC(=O)CSc1nc2c(cnn2Cc2ccc(F)cc2)c(=O)[nH]1 | -16
10 | O=C(C1CCOCC1)N1CCC2(CC1)CC(Oc1ccccc1)CO2 (stereo unspecified) | -17.3
11 | COCC1COCCC12CCN(C(=O)CCc1ccccc1)CC2 (stereo unspecified) | -9.8
12 | Cc1nn(C)c2cnn(Cc3ccc(C(=O)NC4CC4)o3)c12 | 9.43
13 | CSCc1cccc(S(=O)(=O)NCCCO)c1 | -7.5
14 | CCN1CCCC(c2nc(O)c3cc(C)ccc3n2)C1 (stereo unspecified) | 8.02
15 | NCCC(=O)N1CCC2(CC1)CN(C(=O)c1ccc(Cl)cc1)CCO2 | 3.1
16 | CC(NCCn1cccn1)c1ccc(F)cc1F (stereo unspecified) | 1.99
17 | COCCCN(Cc1ccncc1)C(=O)C1COc2ccccc2C1 (stereo unspecified) | 11.5
18 | OC1(CN2CCOC(Cn3cncn3)C2)CCCCC1 (stereo unspecified) | 9.87
19 | CN1CCCC(N(C)C(=O)c2ccc(NC(=O)c3ccc[nH]3)cc2)C1 (stereo unspecified) | -11.4
20 | CC(=O)Nc1ccc(F)c(S(=O)(=O)NC(C)(C)C)c1 | 1.15
21 | Cc1nn(CCO)c(C)c1CN1CCN(C2CCCCC2)C(=O)C1 | 0.541
22 | COCCN1CCCC1c1nccnc1Nc1nc(C)cs1 (stereo unspecified) | 6.02
23 | Cc1cnn(CC2CN(Cc3cccc(C(N)=O)c3)CCO2)c1 (stereo unspecified) | -1.52

Row | Structure (SMILES) | cytotoxicity at 10 µM [%]
24 | O=C(c1ccc2nncn2c1)N1CCCC(n2ccnc2)C1 (stereo unspecified) | -1.14
25 | CC(C)Cn1nnnc1SC(C(=O)NCc1cccnc1)C(C)C (stereo unspecified) | -4.05
26 | CN(Cc1ccccn1)C1CCCN(Cc2noc(C3CC3)n2)C1 (stereo unspecified) | 1.82
27 | Cc1nnc(CN2CCCC2c2c(C)nn(C)c2Cl)o1 (stereo unspecified) | 0.174
28 | c1ccc(-n2ccc(CNCC3CCCN3c3cccnn3)n2)cc1 (stereo unspecified) | -10.2
29 | Cc1nn(C)c(N2CCOCC2)c1CNC(C)c1cccs1 (stereo unspecified) | -1.47
30 | CCOc1cc(C(=O)N2CCCC(c3noc(CC)n3)C2)ccn1 (stereo unspecified) | -3.65
31 | Cc1ncsc1C(=O)N1CCCC(n2cncn2)C1 (stereo unspecified) | 0.364
32 | Cc1cc(C)n(C2CCCN(C(=O)CCCc3ccccn3)C2)n1 (stereo unspecified) | -16.3
33 | O=C(NCc1cc[nH]n1)NCC(O)COc1cccc(F)c1 (stereo unspecified) | 10.3
34 | O=C(NCc1ccccc1-n1cccn1)N1CCN2CCCCC2C1 (stereo unspecified) | -1.2
35 | O=S(=O)(NCc1ccccc1Cn1cncn1)C1CCCC1 | 0.674
36 | Cc1nc(C)n(C2CCCN(C(=O)c3cc(C(N)=O)cs3)C2)n1 (stereo unspecified) | -6.86
37 | CCc1ccc(OCC(O)CN2CCC(O)CC2)cc1 (stereo unspecified) | 3.99
38 | CCn1cc(CN2CCCN(C(=O)c3ccn(C)c(=O)c3)CC2)cn1 | -0.794
39 | O=C(c1ccoc1)N1C[C@@H]2[C@@H](C1)OCC(=O)N2Cc1cccnc1 | 3.33
40 | CN(C)[C@@H]1CN(Cc2cnn(C)c2)[C@@H]2COC[C@H]12 | 7.37
41 | NCCNS(=O)(=O)Cc1ccc(Br)cc1 | 19.4
42 | COCCN1CCCc2sc(C(=O)Nc3ccc(C)nc3)nc21 | 5.92
43 | O=C(C1=CCCC1)N1CC[C@]2(C[C@H](OCc3cccnc3)CO2)C1 | 11.7
44 | CCOCC1CN(Cc2ccoc2)Cc2nn(C)cc21 (stereo unspecified) | -2.8
45 | CC(C)n1ccc(-c2cc(C(=O)N3CCN(C)CC3)c3ccccn23)n1 | 9.49
46 | COCCN1CCN(S(C)(=O)=O)Cc2ccc(C)nc21 | -5.06

— ChEMBL document CHEMBL4513216, “Probing the Open Global Health Chemical Diversity Library for Multistage-Active Starting Points for Next-Generation Antimalarials” (ACS Infect Dis, 2020)
